In ChEMBL document CHEMBL1136762, “Methoxylation of desazadesferrithiocin analogues: enhanced iron clearing efficiency” (J Med Chem, 2003):

How the values were obtained:
[1] = Partition coefficient (logP); format: physicochemical; details: octanol/water
In short: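 Shake-flask octanol–water distribution coefficient at pH 7.4 (50 mM TRIS), not corrected for ionization. Quadruplicate samples were shaken overnight with 1-octanol at 22–24 °C and the layers settled 1–2 h before separation. Quantified by UV spectrometry and expressed as the log of the fraction in the octanol layer.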

[2] = system: Monkey; assay: Iron clearing activity when administered 150 uM/kg orally to Cebus apella Primates (n = 4) [% stool/% urine = 70/30]; format: functional
[3] = system: Monkey; assay: Iron clearing activity when administered 150 uM/kg orally to Cebus apella Primates (n = 4) [% stool/% urine = 86/14]; format: functional
[4] = system: Monkey; assay: Iron clearing activity when administered 150 uM/kg orally to Cebus apella Primates (n = 4) [% stool/% urine = 81/19]; format: functional

Row | logP [1] | Structure (SMILES) | Efficiency [2] | Efficiency [3] | Efficiency [4]
1 | -0.91 | CC1(C)SC(c2ccc(O)cc2O)=N[C@H]1C(=O)O | 12.3% | – | –
2 | -0.7 | COc1ccc(C2=N[C@@](C)(C(=O)O)CS2)c(O)c1 | 24.4% | – | –
3 | -1.33 | O=C(O)[C@H]1CSC(c2ccc(O)cc2O)=N1 | 4.2% | – | –
4 | -1.05 | C[C@]1(C(=O)O)CSC(c2ccc(O)cc2O)=N1 [DEFERITRIN] | – | 13.4% | –
5 | -0.89 | COc1ccc(C2=N[C@@H](C(=O)O)CS2)c(O)c1 | – | – | 16.2%
